Laboratory results published in ChEMBL document CHEMBL3872212, “Synthesis, antimicrobial activity and advances in structure-activity relationships (SARs) of novel tri-substituted thiazole derivatives” (2016).
In brackets after ≈: the same amount, converted by molar mass.

Experiments:
Assay type in all cases: functional
[1] = test system: Bacillus spizizenii; assay: Antibacterial activity against Bacillus subtilis ATCC 6633 at 200 ug/mL measured after 24 hrs by filter paper disc method; conditions: ATCC 6633, 24 h, read-out: DIZ
[2] = test system: Staphylococcus aureus; assay: Antibacterial activity against Staphylococcus aureus ATCC 19433 at 200 ug/mL measured after 24 hrs by filter paper disc method; conditions: ATCC 19433, 24 h, read-out: DIZ
[3] = test system: Escherichia coli; assay: Antibacterial activity against Escherichia coli ATCC 8739 at 200 ug/mL measured after 24 hrs by filter paper disc method; conditions: ATCC 8739, 24 h, read-out: DIZ
[4] = test system: Proteus vulgaris; assay: Antibacterial activity against Proteus vulgaris […] at 200 ug/mL measured after 24 hrs by filter paper disc method; conditions: read-out: DIZ
[5] = test system: Bacillus spizizenii; assay: Antibacterial activity against Bacillus subtilis ATCC 6633 measured after 24 hrs by broth dilution method
Summary of the method: (§1)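 MIC is the lowest concentration that arrests growth of the organism.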

[6] = test system: Staphylococcus aureus; assay: Antibacterial activity against Staphylococcus aureus ATCC 19433 measured after 24 hrs by broth dilution method; summary of the method: as §1
[7] = test system: Escherichia coli; assay: Antibacterial activity against Escherichia coli ATCC 8739 measured after 24 hrs by broth dilution method; summary of the method: as §1
[8] = test system: Aspergillus niger; assay: Antifungal activity against Aspergillus niger MTCC 1881 at 200 ug/mL incubated at 4 degC for 24 hrs followed by subsequent incubation at 37.5 degC for 3 days by poisoned food method; conditions: read-out: DIZ
[9] = test system: Aspergillus flavus; assay: Antifungal activity against Aspergillus flavus MTCC 1884 at 200 ug/mL incubated at 4 degC for 24 hrs followed by subsequent incubation at 37.5 degC for 3 days by poisoned food method; conditions: read-out: DIZ
[10] = test system: Proteus vulgaris; assay: Antibacterial activity against Proteus vulgaris […] measured after 24 hrs by broth dilution method; summary of the method: as §1
[11] = test system: Aspergillus niger; assay: Antifungal activity against Aspergillus niger MTCC 1881 measured after 2 days by broth dilution method; summary of the method: as §1
[12] = test system: Aspergillus flavus; assay: Antifungal activity against Aspergillus flavus MTCC 1884 measured after 2 days by broth dilution method; summary of the method: as §1
[13] = test system: Bacillus spizizenii; assay: Bactericidal activity against Bacillus subtilis ATCC 6633 measured after 24 hrs by broth dilution method
Summary of the method: (§2)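 MBC/MFC is found by further steps carried out once the MIC has been determined.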

[14] = test system: Staphylococcus aureus; assay: Bactericidal activity against Staphylococcus aureus ATCC 19433 measured after 24 hrs by broth dilution method; summary of the method: as §2
[15] = test system: Escherichia coli; assay: Bactericidal activity against Escherichia coli ATCC 8739 measured after 24 hrs by broth dilution method; summary of the method: as §2
[16] = test system: Proteus vulgaris; assay: Bactericidal activity against Proteus vulgaris […] measured after 24 hrs by broth dilution method; summary of the method: as §2
[17] = test system: Aspergillus niger; assay: Fungicidal activity against Aspergillus niger MTCC 1881 measured after 2 days by broth dilution method; summary of the method: as §2
[18] = test system: Aspergillus flavus; assay: Fungicidal activity against Aspergillus flavus MTCC 1884 measured after 2 days by broth dilution method; summary of the method: as §2
[19] = test system: Bacillus spizizenii; assay: Ratio of MBC to MIC for Bacillus subtilis ATCC 6633
[20] = test system: Staphylococcus aureus; assay: Ratio of MBC to MIC for Staphylococcus aureus ATCC 19433
[21] = test system: Escherichia coli; assay: Ratio of MBC to MIC for Escherichia coli ATCC 8739
[22] = test system: Proteus vulgaris; assay: Ratio of MBC to MIC for Proteus vulgaris […]
[23] = test system: Aspergillus niger; assay: Ratio of MFC to MIC for Aspergillus niger MTCC 1881
[24] = test system: Aspergillus flavus; assay: Ratio of MFC to MIC for Aspergillus flavus MTCC 1884

Row | SMILES | zone of inhibition at 200 µg/mL [1] [mm] | zone of inhibition at 200 µg/mL [2] [mm] | zone of inhibition at 200 µg/mL [3] [mm] | zone of inhibition at 200 µg/mL [4] [mm] | MIC [5] [µg/mL] | MIC [6] [µg] | MIC [7] [µg] | zone of inhibition at 200 µg/mL [8] [mm] | zone of inhibition at 200 µg/mL [9] [mm] | MIC [10] [µg] | MIC [11] [µg] | MIC [12] [µg/mL] | MBC [13] [µg] | MBC [14] [µg] | MBC [15] [µg] | MBC [16] [µg] | MFC [17] [µg] | MFC [18] [µg] | Ratio [21] | Ratio [24] | other results
1 | O=C(O)c1cn(C2CC2)c2cc(N3CCNCC3)c(F)cc2c1=O [CIPROFLOXACIN] | 25.5 | 27 | 29.8 | 23.2 | 6.25 (≈ 18.9 µM) | 6.25 | 6.25 |  |  |  |  |  |  |  |  |  |  |  |  |  | 
2 | Cc1nc(-c2ccc(-c3ccc(O)cc3)cc2)c(C)s1 | 17.7 | 19.2 | 21.1 | 20 |  | 25 | 25 | 13.6 | 15.3 | 50 | 50 | 25 (≈ 88.8 µM) | 200 | 100 | >200 | 200 | 200 | 100 | >2 | >2 | Ratio [19]: >2; Ratio [20]: >2; Ratio [22]: >2; Ratio [23]: >2
3 | Cc1nc(-c2ccc(-c3cccc(C=O)c3)cc2)c(C)s1 | 6.65 | 8.02 | 9.56 | 7.39 |  |  |  | 3.92 | 6.29 |  |  |  |  |  |  |  |  |  |  |  | 
4 | Cc1ccc(-c2ccc(-c3nc(C)sc3C)cc2)cc1 | 21.1 | 23.1 | 24.2 | 19.5 |  | 100 | 12.5 | 19.7 | 21.3 | 50 | 25 | 25 (≈ 89.5 µM) | 100 | >200 | 100 | 100 | >200 | 100 |  |  | 
5 | COc1ccc(-c2ccc(-c3nc(C)sc3C)cc2)cc1 | 22.1 | 25.5 | 27.1 | 21.6 | 6.25 (≈ 21.2 µM) | 50 | 12.5 | 23.4 | 24.9 | 25 | 12.5 | 25 (≈ 84.6 µM) | 100 | >200 | 25 | 100 | 100 | 50 | 2 | 2 | 
6 | Cc1cc(C)c(-c2ccc(-c3nc(C)sc3C)cc2)c(C)c1 | 24.6 | 26.1 | 28 | 22.1 | 6.25 (≈ 20.3 µM) | 25 | 6.25 | 25.2 | 27.8 | 12.5 | 6.25 | 12.5 (≈ 40.7 µM) | 50 | 100 | 12.5 | 50 | 100 | 25 | 2 | 2 | 
